How the values were obtained:
A498 = experiment: Antiproliferative activity against human A498 cells assessed as reduction in cell viability at 30 uM incubated for 72 hrs by MTT assay relative to control; format: functional; conditions: A498, 72 h
Procedure, shortened: (§1)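 MTT read-out. Cells seeded at 1,000-2,200/well, grown 12 hr at 37 °C, then compound added for 72 hr. MTT for 4 hr, formazan dissolved in DMSO, absorbance at 490 nm. Untreated-cell OD taken as 100% proliferation; inhibition reported at 30 μM.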

OS-RC-2 = experiment: Antiproliferative activity against human OS-RC2 cells assessed as reduction in cell viability at 30 uM incubated for 72 hrs by MTT assay relative to control; format: functional; conditions: OS-RC-2, 72 h; procedure, shortened: as §1
[1] = target: Speckle-type POZ protein (Homo sapiens) (UniProt O43791); experiment: Binding affinity to recombinant N-terminal GST/His-tagged MATH binding domain SPOP (unknown origin) expressed in Escherichia coli BL21 (DE3) assessed as change in melting temperature at 10 fold compound incubated for 15 mins by nano differential scanning fluorimetry (reference value: -1.7 degreeC)
Speckle-type POZ protein (Homo sapiens), sequence (O43791 whole entry, the tested form may be a part): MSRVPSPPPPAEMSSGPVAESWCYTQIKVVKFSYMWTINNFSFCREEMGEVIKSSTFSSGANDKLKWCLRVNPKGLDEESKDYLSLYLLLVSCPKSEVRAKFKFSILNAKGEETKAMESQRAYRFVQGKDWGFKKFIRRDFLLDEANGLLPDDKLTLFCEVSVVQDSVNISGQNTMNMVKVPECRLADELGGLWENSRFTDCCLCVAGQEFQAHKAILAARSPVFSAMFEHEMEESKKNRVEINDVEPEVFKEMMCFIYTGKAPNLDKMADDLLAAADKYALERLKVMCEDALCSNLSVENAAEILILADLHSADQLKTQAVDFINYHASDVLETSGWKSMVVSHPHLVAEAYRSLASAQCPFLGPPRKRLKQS

[2] = target: Speckle-type POZ protein (Homo sapiens) (UniProt O43791); experiment: Binding affinity to recombinant N-terminal GST/His-tagged MATH binding domain SPOP (unknown origin) expressed in Escherichia coli BL21 (DE3) assessed as change in melting temperature at 20 fold compound incubated for 15 mins by nano differential scanning fluorimetry (reference value: -3.8 degreeC)

Cc1ccn2c(=O)c3cc(C(=O)NCCCN4CCOCC4)c(=N)n(CCc4cccs4)c3nc2c1
inhibition at 30 µM (A498): 75%
inhibition at 30 µM (OS-RC-2): 77%

CCOC(=O)c1cc2cnccc2n(CCc2ccccc2)c1=O
inhibition at 30 µM (A498): 14%
inhibition at 30 µM (OS-RC-2): 15%

Cc1cccn2c(=O)c3cc(C(=O)O)c(=N)n(CCc4ccc(Cl)cc4)c3nc12
inhibition at 30 µM (A498): 57%
inhibition at 30 µM (OS-RC-2): 30%

Cc1cccn2c(=O)c3cc(C(=O)NCCCN4CCOCC4)c(=N)n(C4CCCCC4)c3nc12
inhibition at 30 µM (A498): 37%
inhibition at 30 µM (OS-RC-2): 22%

CCOC(=O)c1cc2c(=O)n3cccc(C)c3nc2n(CCc2ccc(C)cc2)c1=N
ΔTm [1]: 0.8 °C
inhibition at 30 µM (A498): 51%
inhibition at 30 µM (OS-RC-2): 49%
ΔTm [2]: 1.5 °C

Cc1cccn2c(=O)c3cc(C(=O)NCCN4CCOCC4)c(=N)n(CCc4cccs4)c3nc12
ΔTm [1]: 3.1 °C
inhibition at 30 µM (A498): 86%
inhibition at 30 µM (OS-RC-2): 82%
ΔTm [2]: 3.3 °C

O=C(NCCc1ccc(F)cc1)c1cc2cnccc2n(CCc2ccccc2)c1=O
inhibition at 30 µM (A498): 25%
inhibition at 30 µM (OS-RC-2): 16%

Cc1cccn2c(=O)c3cc(C(=O)NCCCN4CCOCC4)c(=N)n(CCCN4CCOCC4)c3nc12
inhibition at 30 µM (A498): 27%
inhibition at 30 µM (OS-RC-2): 35%

CCOC(=O)c1cc2c(=O)n3cccc(C)c3nc2n(-c2ccccc2)c1=N
inhibition at 30 µM (A498): 51%
inhibition at 30 µM (OS-RC-2): 10%

Cc1cccn2c(=O)c3cc(C(=O)O)c(=N)n(Cc4ccco4)c3nc12
inhibition at 30 µM (A498): 24%
inhibition at 30 µM (OS-RC-2): 16%

O=C(NCCc1ccc(F)cc1)c1cc2cccnc2n(CCc2ccccc2)c1=O
inhibition at 30 µM (A498): 8%
inhibition at 30 µM (OS-RC-2): 14%

Cc1cccn2c(=O)c3cc(C(=O)NCCc4ccc(F)cc4)c(=N)n(CCc4cccs4)c3nc12
inhibition at 30 µM (A498): 12%
inhibition at 30 µM (OS-RC-2): 21%

CCOC(=O)c1cc2c(=O)n3cccc(C)c3nc2n(C(C)C)c1=N
inhibition at 30 µM (A498): 27%
inhibition at 30 µM (OS-RC-2): 23%

Cc1cccn2c(=O)c3cc(C(=O)O)c(=N)n(CCc4cccs4)c3nc12
inhibition at 30 µM (A498): 25%
inhibition at 30 µM (OS-RC-2): 37%

Cc1cccn2c(=O)c3cc(C(=O)NCCCN4CCOCC4)c(=N)n(CCOc4ccccc4)c3nc12
inhibition at 30 µM (A498): 50%
inhibition at 30 µM (OS-RC-2): 36%

Cc1cccn2c(=O)c3cc(C(=O)NCCCN4CCOCC4)c(=N)n(CCc4c[nH]c5ccccc45)c3nc12
inhibition at 30 µM (A498): 55%
inhibition at 30 µM (OS-RC-2): 51%

Cc1cccn2c(=O)c3cc(C(=O)NCCCN4CCOCC4)c(=N)n(-c4ccccc4)c3nc12
inhibition at 30 µM (A498): 12%
inhibition at 30 µM (OS-RC-2): 23%

Cc1cccn2c(=O)c3cc(C(=O)NCCCN4CCOCC4)c(=N)n(Cc4ccccc4)c3nc12
inhibition at 30 µM (A498): 58%
inhibition at 30 µM (OS-RC-2): 46%

Cc1cccn2c(=O)c3cc(C(=O)NCCCN4CCOCC4)c(=N)n(C)c3nc12
inhibition at 30 µM (A498): 59%
inhibition at 30 µM (OS-RC-2): 62%

Cc1cccn2c(=O)c3cc(C(=O)NCCCN4CCOCC4)c(=N)n(CCc4ccccc4F)c3nc12
inhibition at 30 µM (A498): 61%
inhibition at 30 µM (OS-RC-2): 74%

Cc1cccn2c(=O)c3cc(C(=O)NCCCN4CCOCC4)c(=N)n(Cc4ccncc4)c3nc12
inhibition at 30 µM (A498): 48%
inhibition at 30 µM (OS-RC-2): 35%

CCCn1c(=N)c(C(=O)O)cc2c(=O)n3cccc(C)c3nc21
inhibition at 30 µM (A498): 21%
inhibition at 30 µM (OS-RC-2): 29%

CCOC(=O)c1cc2c(=O)n3cccc(C)c3nc2n(CCc2ccccc2)c1=N
inhibition at 30 µM (A498): 24%
inhibition at 30 µM (OS-RC-2): 20%

CCOC(=O)c1cc2c(=O)n3cccc(C)c3nc2n(Cc2ccco2)c1=N
inhibition at 30 µM (A498): 59%
inhibition at 30 µM (OS-RC-2): 56%

Cc1cccn2c(=O)c3cc(C(=O)NCCCN4CCOCC4)c(=N)n(C(C)C)c3nc12
inhibition at 30 µM (A498): 11%
inhibition at 30 µM (OS-RC-2): 15%

CCOC(=O)c1cc2c(=O)n3cccc(C)c3nc2n(CCc2ccc(Cl)cc2)c1=N
ΔTm [1]: 0.8 °C
inhibition at 30 µM (A498): 42%
inhibition at 30 µM (OS-RC-2): 48%
ΔTm [2]: 1.6 °C

Cc1cccn2c(=O)c3cc(C(=O)NCC4CCCO4)c(=N)n(CCc4cccs4)c3nc12 (configuration not stated)
inhibition at 30 µM (A498): 86%
inhibition at 30 µM (OS-RC-2): 83%

Cc1cccn2c(=O)c3cc(C(=O)O)c(=N)n(Cc4ccccc4)c3nc12
inhibition at 30 µM (A498): 20%
inhibition at 30 µM (OS-RC-2): 32%

Cc1cccn2c(=O)c3cc(C(=O)O)c(=N)n(C(C)C)c3nc12
inhibition at 30 µM (A498): 18%
inhibition at 30 µM (OS-RC-2): 22%

Cc1cccn2c(=O)c3cc(C(=O)NCCCN4CCOCC4)c(=N)n(-c4ccc(Cl)cc4)c3nc12
inhibition at 30 µM (A498): 17%
inhibition at 30 µM (OS-RC-2): 38%

C#CCn1c(=N)c(C(=O)NCCCN2CCOCC2)cc2c(=O)n3cccc(C)c3nc21
inhibition at 30 µM (A498): 37%
inhibition at 30 µM (OS-RC-2): 37%

CCOC(=O)c1cc2c(=O)n3cccc(C)c3nc2n(-c2ccc(F)cc2)c1=N
ΔTm [1]: 1.7 °C
inhibition at 30 µM (A498): 33%
inhibition at 30 µM (OS-RC-2): 16%
ΔTm [2]: 1.9 °C

CCCn1c(=N)c(C(=O)OCC)cc2c(=O)n3cccc(C)c3nc21
inhibition at 30 µM (A498): 38%
inhibition at 30 µM (OS-RC-2): 35%

CCN(CC)CCNC(=O)c1cc2cnccc2n(CCc2ccccc2)c1=O
inhibition at 30 µM (A498): 38%
inhibition at 30 µM (OS-RC-2): 11%

CCN(CC)CCNC(=O)c1cc2cccnc2n(CCc2ccccc2)c1=O
inhibition at 30 µM (A498): 13%
inhibition at 30 µM (OS-RC-2): 30%

Cc1cccn2c(=O)c3cc(C(=O)NCCCc4ccccc4)c(=N)n(CCc4cccs4)c3nc12
ΔTm [1]: 2.8 °C
inhibition at 30 µM (A498): 62%
inhibition at 30 µM (OS-RC-2): 58%
ΔTm [2]: 2.6 °C

Cc1cccn2c(=O)c3cc(C(=O)NCc4ccccc4)c(=N)n(CCc4cccs4)c3nc12
inhibition at 30 µM (A498): 60%
inhibition at 30 µM (OS-RC-2): 50%

O=C(O)c1cc2cnccc2n(CCc2ccccc2)c1=O
inhibition at 30 µM (A498): 21%
inhibition at 30 µM (OS-RC-2): 15%

Cc1ccc(CCn2c(=N)c(C(=O)O)cc3c(=O)n4cccc(C)c4nc32)cc1
inhibition at 30 µM (A498): 51%
inhibition at 30 µM (OS-RC-2): 31%

Cc1cccn2c(=O)c3cc(C(=O)O)c(=N)n(CCc4ccccc4)c3nc12
ΔTm [1]: 2.3 °C
inhibition at 30 µM (A498): 13%
inhibition at 30 µM (OS-RC-2): 28%
ΔTm [2]: 3.7 °C

Cc1cccn2c(=O)c3cc(C(=O)NCCCN4CCOCC4)c(=N)n(CCN4CCOCC4)c3nc12
inhibition at 30 µM (A498): 35%
inhibition at 30 µM (OS-RC-2): 40%

Cc1cccn2c(=O)c3cc(C(=O)NCCO)c(=N)n(CCc4cccs4)c3nc12
inhibition at 30 µM (A498): 83%
inhibition at 30 µM (OS-RC-2): 81%

CCOC(=O)c1cc2cccnc2n(CCc2ccccc2)c1=O
inhibition at 30 µM (A498): 15%
inhibition at 30 µM (OS-RC-2): 19%

CCOC(=O)c1cc2c(=O)n3cccc(C)c3nc2n(Cc2ccccc2)c1=N
inhibition at 30 µM (A498): 24%
inhibition at 30 µM (OS-RC-2): 26%

Cc1cccn2c(=O)c3cc(C(=O)O)c(=N)n(-c4ccc(F)cc4)c3nc12
inhibition at 30 µM (A498): 18%
inhibition at 30 µM (OS-RC-2): 33%

N=c1c(C(=O)NCCCN2CCOCC2)cc2c(=O)n3ccccc3nc2n1CCc1cccs1
inhibition at 30 µM (A498): 62%
inhibition at 30 µM (OS-RC-2): 56%

Cc1cccn2c(=O)c3cc(C(=O)O)c(=N)n(-c4ccccc4)c3nc12
inhibition at 30 µM (A498): 24%
inhibition at 30 µM (OS-RC-2): 16%

O=C(O)c1cc2cccnc2n(CCc2ccccc2)c1=O
inhibition at 30 µM (A498): 33%
inhibition at 30 µM (OS-RC-2): 24%

CCOC(=O)c1cc2c(=O)n3cccc(C)c3nc2n(CCc2cccs2)c1=N
ΔTm [1]: 4.9 °C
inhibition at 30 µM (A498): 38%
inhibition at 30 µM (OS-RC-2): 49%
ΔTm [2]: 5.3 °C

Source: ChEMBL document CHEMBL4402603, “Structure-Activity Relationship of SPOP Inhibitors against Kidney Cancer” (J Med Chem, 2020)
